Data as given in ChEMBL document CHEMBL5696442, “Discovery of type II inhibitors of TGFβ-activated kinase 1 (TAK1) and mitogen-activated protein kinase kinase kinase kinase 2 (MAP4K2)” (J Med Chem, 2015).

Experiments:
[1] = target: Mitogen-activated protein kinase 14 (Homo sapiens, UniProt Q16539); test: Inhibition of p38 alpha in human Huh-7 cell lysate at 1 uM by KiNativ Profiling analysis relative to control; assay type: subcellular
[2] = target: Mitogen-activated protein kinase 9 (Homo sapiens, UniProt P45984); test: Inhibition of JNK2 Lys2 labeling site in human A-375 cells at 5 uM by KiNativ Profiling analysis relative to control; assay type: cell-based
[3] = target: p38 delta/gamma (Homo sapiens) (UniProt O15264+P53778); test: Inhibition of p38delta/gamma Lys2 labeling site in human A-375 cells at 5 uM by KiNativ Profiling analysis relative to control; assay type: cell-based
[4] = target: T1, Mitogen-activated protein kinase kinase kinase 2 (Homo sapiens) (UniProt Q9Y2U5); test: Inhibition of MAP3K2 Lys2 labeling site in human A-375 cells at 5 uM by KiNativ Profiling analysis relative to control; assay type: cell-based
T1 sequence (whole entry): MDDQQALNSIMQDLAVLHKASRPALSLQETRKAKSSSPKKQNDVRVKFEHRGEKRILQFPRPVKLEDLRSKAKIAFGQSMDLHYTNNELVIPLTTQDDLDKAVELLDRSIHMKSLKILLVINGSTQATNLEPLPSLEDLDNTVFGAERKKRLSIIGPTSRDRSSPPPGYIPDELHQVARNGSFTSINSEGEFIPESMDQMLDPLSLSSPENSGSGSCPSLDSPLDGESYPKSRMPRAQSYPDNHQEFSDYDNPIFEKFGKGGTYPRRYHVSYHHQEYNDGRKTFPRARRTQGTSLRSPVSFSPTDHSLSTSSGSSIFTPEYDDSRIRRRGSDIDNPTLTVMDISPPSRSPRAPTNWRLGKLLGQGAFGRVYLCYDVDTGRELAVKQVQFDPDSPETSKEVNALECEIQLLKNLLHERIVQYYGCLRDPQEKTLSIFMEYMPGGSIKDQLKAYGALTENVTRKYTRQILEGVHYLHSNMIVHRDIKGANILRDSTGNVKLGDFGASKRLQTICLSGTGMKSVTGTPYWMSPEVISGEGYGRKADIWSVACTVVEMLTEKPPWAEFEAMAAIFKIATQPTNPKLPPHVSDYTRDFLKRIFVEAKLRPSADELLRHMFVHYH

[5] = target: Serine/threonine-protein kinase 25 (Homo sapiens) (UniProt O00506); test: Inhibition of YSK1 ACT labeling site in human A-375 cells at 5 uM by KiNativ Profiling analysis relative to control; assay type: cell-based
[6] = target: Serine/threonine-protein kinase 38 (Homo sapiens) (UniProt Q15208); test: Inhibition of NDR1 Lys1 labeling site in human A-375 cells at 5 uM by KiNativ Profiling analysis relative to control; assay type: cell-based
[7] = target: Cyclin-dependent kinase 17 (Homo sapiens) (UniProt Q00537); test: Inhibition of PCTAIRE2 Lys1 labeling site harbouring SKLTENLVALKEIRLEHEEGAPCTAIR in human A-375 cells at 5 uM by KiNativ Profiling analysis relative to control; assay type: cell-based
[8] = target: Cyclin-dependent kinase 11B (Homo sapiens) (UniProt P21127); test: Inhibition of PITSLRE Lys2 labeling site in human A-375 cells at 5 uM by KiNativ Profiling analysis relative to control; assay type: cell-based
[9] = target: Protein kinase C beta type (Homo sapiens) (UniProt P05771); test: Inhibition of PKCb Lys2 labeling site in human A-375 cells at 5 uM by KiNativ Profiling analysis relative to control; assay type: cell-based
[10] = target: Serine/threonine-protein kinase WNK1 (Homo sapiens) (UniProt Q9H4A3); test: Inhibition of Wnk1 ATP Loop labeling site in human A-375 cells at 5 uM by KiNativ Profiling analysis relative to control; assay type: cell-based
[11] = target: Serine/threonine-protein kinase WNK2 (Homo sapiens) (UniProt Q9Y3S1); test: Inhibition of Wnk2 ACT labeling site in human A-375 cells at 5 uM by KiNativ Profiling analysis relative to control; assay type: cell-based
[12] = target: T1, Mitogen-activated protein kinase kinase kinase 2 (Homo sapiens); test: Inhibition of MAP3K2 Lys1 labeling site harbouring VYLCYDVDTGRELAVKQVQFDPDSPETSKEVNALECEIQLLK in human A-375 cells at 0.5 uM by KiNativ Profiling analysis relative to control; assay type: cell-based
[13] = target: Serine/threonine-protein kinase 38 (Homo sapiens) (UniProt Q15208); test: Inhibition of NDR1 Lys2 labeling site in human A-375 cells at 0.5 uM by KiNativ Profiling analysis relative to control; assay type: cell-based
[14] = target: Ribosomal protein S6 kinase alpha-1 (Homo sapiens) (UniProt Q15418); test: Inhibition of RSK1 Protein Kinase Domain in human A-375 cells at 0.5 uM by KiNativ Profiling analysis relative to control; assay type: cell-based
Procedure, shortened: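 Live A375 melanoma cells treated with compound at 5 or 0.5 μM, then lysed. Lysate kinases were labeled with a lysine-reactive ATP or ADP-biotin probe. Inhibition was read as protection of labeling sites from the probe.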

[15] = target: Calcium/calmodulin-dependent protein kinase type II subunit delta (Homo sapiens) (UniProt Q13557); test: Inhibition of CaMK2d Lys1 labeling site in human A-375 cells at 0.05 uM by KiNativ Profiling analysis relative to control; assay type: cell-based
[16] = target: Cyclin-dependent kinase 11B (Homo sapiens) (UniProt P21127); test: Inhibition of CDK11 Lys2 labeling site in human A-375 cells at 0.05 uM by KiNativ Profiling analysis relative to control; assay type: cell-based

Chain of Cyclin-dependent kinase 11B (Homo sapiens) (P21127 whole entry): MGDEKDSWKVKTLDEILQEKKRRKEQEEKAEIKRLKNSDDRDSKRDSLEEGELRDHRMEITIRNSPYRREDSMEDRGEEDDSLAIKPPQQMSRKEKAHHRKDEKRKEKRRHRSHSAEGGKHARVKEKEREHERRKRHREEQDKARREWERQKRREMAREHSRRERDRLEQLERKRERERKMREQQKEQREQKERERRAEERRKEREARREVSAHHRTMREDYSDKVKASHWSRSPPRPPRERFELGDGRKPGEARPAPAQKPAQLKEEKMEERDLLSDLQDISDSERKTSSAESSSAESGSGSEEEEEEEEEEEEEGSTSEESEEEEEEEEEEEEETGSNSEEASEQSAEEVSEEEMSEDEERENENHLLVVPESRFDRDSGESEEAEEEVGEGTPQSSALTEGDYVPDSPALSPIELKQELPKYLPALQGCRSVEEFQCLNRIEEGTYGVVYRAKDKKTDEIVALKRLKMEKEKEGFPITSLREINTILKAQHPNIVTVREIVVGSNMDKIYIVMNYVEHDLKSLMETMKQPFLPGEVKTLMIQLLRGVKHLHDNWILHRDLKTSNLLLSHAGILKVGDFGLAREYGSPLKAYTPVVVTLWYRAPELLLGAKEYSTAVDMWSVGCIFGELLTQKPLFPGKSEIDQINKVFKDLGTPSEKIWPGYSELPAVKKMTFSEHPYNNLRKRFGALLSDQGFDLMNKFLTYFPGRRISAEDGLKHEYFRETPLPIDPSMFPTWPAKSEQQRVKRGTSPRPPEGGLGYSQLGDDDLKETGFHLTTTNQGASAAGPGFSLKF
Chain of Serine/threonine-protein kinase 38 (Homo sapiens) (Q15208 2-465 limits assumed): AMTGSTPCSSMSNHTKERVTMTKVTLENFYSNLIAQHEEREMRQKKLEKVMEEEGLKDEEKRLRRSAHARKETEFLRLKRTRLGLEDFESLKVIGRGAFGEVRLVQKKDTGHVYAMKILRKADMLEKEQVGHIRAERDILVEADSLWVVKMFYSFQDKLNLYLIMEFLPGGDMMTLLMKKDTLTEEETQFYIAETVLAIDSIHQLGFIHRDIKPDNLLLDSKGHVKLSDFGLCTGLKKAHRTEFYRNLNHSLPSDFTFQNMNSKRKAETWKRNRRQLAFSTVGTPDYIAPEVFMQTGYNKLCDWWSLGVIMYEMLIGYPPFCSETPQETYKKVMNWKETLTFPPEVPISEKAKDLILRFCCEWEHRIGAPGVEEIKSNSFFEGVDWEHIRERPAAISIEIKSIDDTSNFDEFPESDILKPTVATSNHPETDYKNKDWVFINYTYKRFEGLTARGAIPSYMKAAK
Chain of Serine/threonine-protein kinase WNK2 (Homo sapiens) (Q9Y3S1 whole entry): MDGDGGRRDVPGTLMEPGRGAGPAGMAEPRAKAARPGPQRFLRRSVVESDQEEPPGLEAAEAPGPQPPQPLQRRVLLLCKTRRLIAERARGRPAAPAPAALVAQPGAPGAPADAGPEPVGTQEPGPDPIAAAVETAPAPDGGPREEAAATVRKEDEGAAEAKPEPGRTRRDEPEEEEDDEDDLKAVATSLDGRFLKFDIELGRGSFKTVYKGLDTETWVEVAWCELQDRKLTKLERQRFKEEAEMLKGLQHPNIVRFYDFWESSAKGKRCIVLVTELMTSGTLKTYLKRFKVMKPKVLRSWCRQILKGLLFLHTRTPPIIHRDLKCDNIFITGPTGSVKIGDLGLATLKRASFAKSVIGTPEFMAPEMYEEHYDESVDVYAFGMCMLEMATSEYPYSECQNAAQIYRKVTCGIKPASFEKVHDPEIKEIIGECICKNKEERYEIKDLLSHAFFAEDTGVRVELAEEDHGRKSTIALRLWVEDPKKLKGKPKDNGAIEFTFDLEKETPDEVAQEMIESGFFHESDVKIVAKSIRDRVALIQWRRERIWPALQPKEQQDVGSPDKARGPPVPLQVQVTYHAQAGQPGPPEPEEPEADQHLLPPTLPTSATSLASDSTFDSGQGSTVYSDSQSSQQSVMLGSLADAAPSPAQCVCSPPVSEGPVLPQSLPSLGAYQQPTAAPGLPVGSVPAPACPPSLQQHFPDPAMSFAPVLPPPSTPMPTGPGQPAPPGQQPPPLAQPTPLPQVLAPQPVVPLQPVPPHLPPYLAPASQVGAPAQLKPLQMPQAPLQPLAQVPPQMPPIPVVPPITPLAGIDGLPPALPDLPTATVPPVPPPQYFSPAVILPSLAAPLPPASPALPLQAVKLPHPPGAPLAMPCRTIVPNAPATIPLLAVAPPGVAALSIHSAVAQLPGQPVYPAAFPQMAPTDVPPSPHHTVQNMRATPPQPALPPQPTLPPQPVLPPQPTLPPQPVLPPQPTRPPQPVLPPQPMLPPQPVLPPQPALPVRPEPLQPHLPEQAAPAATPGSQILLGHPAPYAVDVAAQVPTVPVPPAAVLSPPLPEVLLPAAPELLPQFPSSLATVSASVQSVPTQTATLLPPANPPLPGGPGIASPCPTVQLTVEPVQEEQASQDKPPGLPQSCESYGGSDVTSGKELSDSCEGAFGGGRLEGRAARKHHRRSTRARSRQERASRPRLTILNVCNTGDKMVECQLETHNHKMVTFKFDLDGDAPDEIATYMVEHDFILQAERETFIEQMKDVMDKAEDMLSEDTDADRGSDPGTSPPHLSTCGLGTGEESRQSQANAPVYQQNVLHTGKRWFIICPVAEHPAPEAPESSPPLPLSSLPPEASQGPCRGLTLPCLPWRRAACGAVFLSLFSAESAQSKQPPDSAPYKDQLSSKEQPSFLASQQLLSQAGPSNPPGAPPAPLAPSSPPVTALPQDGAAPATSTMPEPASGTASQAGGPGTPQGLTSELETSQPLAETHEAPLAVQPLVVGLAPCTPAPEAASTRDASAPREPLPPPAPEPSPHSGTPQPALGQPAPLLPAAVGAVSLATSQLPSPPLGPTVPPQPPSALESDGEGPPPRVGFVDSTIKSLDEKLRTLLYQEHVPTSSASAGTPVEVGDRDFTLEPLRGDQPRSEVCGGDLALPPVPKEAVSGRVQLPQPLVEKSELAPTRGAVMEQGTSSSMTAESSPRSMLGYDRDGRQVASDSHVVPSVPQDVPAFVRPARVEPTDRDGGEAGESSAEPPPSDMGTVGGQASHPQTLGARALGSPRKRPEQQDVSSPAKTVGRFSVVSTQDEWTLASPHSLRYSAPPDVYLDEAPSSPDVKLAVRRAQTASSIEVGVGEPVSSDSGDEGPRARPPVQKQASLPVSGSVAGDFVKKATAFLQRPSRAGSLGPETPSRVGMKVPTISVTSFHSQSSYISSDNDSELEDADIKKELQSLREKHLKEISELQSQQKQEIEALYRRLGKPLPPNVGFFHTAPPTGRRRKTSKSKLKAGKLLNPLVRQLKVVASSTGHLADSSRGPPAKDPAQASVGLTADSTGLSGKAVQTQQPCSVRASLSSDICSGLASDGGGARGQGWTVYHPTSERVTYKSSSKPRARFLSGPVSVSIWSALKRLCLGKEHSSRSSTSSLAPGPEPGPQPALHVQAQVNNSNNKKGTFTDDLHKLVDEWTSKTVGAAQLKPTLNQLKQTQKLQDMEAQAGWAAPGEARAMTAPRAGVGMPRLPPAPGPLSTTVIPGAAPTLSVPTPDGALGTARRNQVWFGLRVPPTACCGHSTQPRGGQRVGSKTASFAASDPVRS
Chain of Cyclin-dependent kinase 17 (Homo sapiens) (Q00537 whole entry, looked up): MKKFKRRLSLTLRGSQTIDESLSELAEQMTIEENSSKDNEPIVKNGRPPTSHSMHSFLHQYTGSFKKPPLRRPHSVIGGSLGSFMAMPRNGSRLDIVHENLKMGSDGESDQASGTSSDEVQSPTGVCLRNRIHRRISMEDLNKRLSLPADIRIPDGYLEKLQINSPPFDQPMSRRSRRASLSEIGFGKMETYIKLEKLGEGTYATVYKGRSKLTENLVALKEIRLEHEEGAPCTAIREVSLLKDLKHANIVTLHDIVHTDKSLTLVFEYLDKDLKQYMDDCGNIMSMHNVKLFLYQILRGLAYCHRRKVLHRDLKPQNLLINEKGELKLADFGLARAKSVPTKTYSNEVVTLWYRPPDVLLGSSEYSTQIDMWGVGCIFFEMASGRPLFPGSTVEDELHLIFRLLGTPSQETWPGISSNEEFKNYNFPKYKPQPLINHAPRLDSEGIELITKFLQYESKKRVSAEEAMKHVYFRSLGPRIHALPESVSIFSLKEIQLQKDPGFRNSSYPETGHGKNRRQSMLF
Chain of Ribosomal protein S6 kinase alpha-1 (Homo sapiens) (Q15418 whole entry, the tested form may be a part): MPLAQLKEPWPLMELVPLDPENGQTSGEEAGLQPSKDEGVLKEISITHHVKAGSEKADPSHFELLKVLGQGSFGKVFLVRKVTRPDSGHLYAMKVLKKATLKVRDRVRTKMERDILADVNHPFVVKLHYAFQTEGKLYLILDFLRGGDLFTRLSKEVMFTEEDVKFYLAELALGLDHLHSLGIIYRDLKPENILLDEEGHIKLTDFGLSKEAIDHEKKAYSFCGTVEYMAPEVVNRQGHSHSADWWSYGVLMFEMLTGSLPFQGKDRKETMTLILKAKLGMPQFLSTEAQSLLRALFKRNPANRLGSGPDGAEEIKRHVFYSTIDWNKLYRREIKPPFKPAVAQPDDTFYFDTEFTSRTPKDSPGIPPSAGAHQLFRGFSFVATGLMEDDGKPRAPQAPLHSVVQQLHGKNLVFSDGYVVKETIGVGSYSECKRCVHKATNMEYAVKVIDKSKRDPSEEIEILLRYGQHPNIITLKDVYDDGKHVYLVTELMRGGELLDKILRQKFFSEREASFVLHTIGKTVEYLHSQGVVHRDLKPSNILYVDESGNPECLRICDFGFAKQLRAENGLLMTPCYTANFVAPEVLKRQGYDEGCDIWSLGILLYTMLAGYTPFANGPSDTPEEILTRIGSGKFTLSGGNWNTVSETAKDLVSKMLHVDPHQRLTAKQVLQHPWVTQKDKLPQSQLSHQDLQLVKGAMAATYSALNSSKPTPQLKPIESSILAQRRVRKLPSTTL

SMILES | inhibition [1] [%] | inhibition [2] [%] | inhibition [3] [%] | inhibition [4] [%] | inhibition [5] [%] | inhibition [6] [%] | inhibition [7] [%] | inhibition [8] [%] | inhibition [9] [%] | inhibition [10] [%] | inhibition [11] [%] | inhibition [12] [%] | inhibition [13] [%] | inhibition [14] [%] | inhibition [15] [%] | inhibition [16] [%]
CNc1cc(Oc2cc(C(=O)Nc3cc(N4CCN(C)CC4)cc(C(F)(F)F)c3)ccc2C)ncn1 | 27.1 |  |  |  |  |  |  |  |  |  |  |  |  |  |  | 
CCN1CCN(Cc2ccc(NC(=O)c3ccc(C)c(/C=C/c4cnc5[nH]ccc5c4OC)c3)cc2C(F)(F)F)CC1 |  | 76.9 | 52.7 | 11.8 | 13.7 | 3.3 | 21.3 | -9.5 | 50.2 | 13.7 | -4.5 | -0.7 | 30.6 | 3.2 | 14 | -9.4
CNc1cc(Oc2cc(C(=O)Nc3cc(-n4cnc(C)c4)cc(C(F)(F)F)c3)ccc2C)ncn1 | 13.4 |  |  |  |  |  |  |  |  |  |  |  |  |  |  | 
CCN1CCN(Cc2ccc(NC(=O)c3ccc(C)c(Oc4ccnc5[nH]ccc45)c3)cc2C(F)(F)F)CC1 |  | 90.3 | > 94 | -4.8 | 35.1 | -0.8 | 56.6 | 6.3 | 51 | 13.1 | 14.4 | 17.4 | 33.9 | 0.9 | 13.1 | 32.1
